Test results reported in ChEMBL document CHEMBL1140919, “Structure-based drug design of novel Aurora kinase A inhibitors: structural basis for potency and specificity” (J Med Chem, 2009).
Values belong to the compound of their own block, whether it stands above or below them.

Assays:
Aurora kinase A = Aurora kinase A (Homo sapiens, UniProt O14965, T288D); experiment: Inhibition of Aurora kinase A T288D mutant expressed in Escherichia coli BL21 DE3
[1] = test system: T1, Aurora kinase A (Homo sapiens), O14965 [T288D]; experiment: Inhibition of Aurora kinase A T288D mutant expressed in Escherichia coli BL21 DE3 at 10 uM
T1 sequence (whole entry): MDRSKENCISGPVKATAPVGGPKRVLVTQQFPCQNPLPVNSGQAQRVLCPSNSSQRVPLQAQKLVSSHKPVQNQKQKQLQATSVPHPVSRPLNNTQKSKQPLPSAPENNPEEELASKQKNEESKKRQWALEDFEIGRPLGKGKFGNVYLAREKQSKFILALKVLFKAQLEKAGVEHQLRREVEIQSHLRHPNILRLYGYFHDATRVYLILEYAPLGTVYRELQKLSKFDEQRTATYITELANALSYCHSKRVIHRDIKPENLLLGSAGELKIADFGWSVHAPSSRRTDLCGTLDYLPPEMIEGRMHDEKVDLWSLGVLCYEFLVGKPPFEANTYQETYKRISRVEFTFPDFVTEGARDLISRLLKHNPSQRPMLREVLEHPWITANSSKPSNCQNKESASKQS

[2] = biological target: Aurora kinase A (Homo sapiens) (UniProt O14965); experiment: Inhibition of Aurora kinase A Thr288 autophosphorylation in human HCT116 cells by Western blot; assay type: cell-based; conditions: HCT-116
Procedure, shortened: (§1)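 HCT-116 cells, 4 × 10^5 per well, were seeded for 24 h and synchronized with 40 ng/mL nocodazole for 16 h. They were then exposed to compound at 0.625–40 µM for 2 h at 37 °C. Cells were lysed in SDS sample buffer (pH 6.8, 2% SDS) at 95 °C for 10 min, and 50 µg was run on SDS-PAGE. Blots were probed for phospho-Aurora A (Thr288) and phospho-histone H3 (Ser10) with HRP detection.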

[3] = biological target: Aurora kinase B (Homo sapiens) (UniProt Q96GD4); experiment: Inhibition of Aurora kinase B in human HCT116 cells assessed as reduced phosphorylated histone H3 levels by Western blot; assay type: cell-based; conditions: HCT-116; procedure, shortened: as §1
[4] = biological target: Tyrosine-protein kinase ABL1 (Homo sapiens) (UniProt P00519); experiment: Inhibition of ABL1 at 1 uM relative to control
[5] = biological target: RAC-alpha serine/threonine-protein kinase (Homo sapiens) (UniProt P31749); experiment: Inhibition of AKT1 at 1 uM relative to control
[6] = biological target: ALK tyrosine kinase receptor (Homo sapiens) (UniProt Q9UM73); experiment: Inhibition of ALK at 1 uM relative to control
[7] = biological target: 5'-AMP-activated protein kinase catalytic subunit alpha-1 (Homo sapiens) (UniProt Q13131); experiment: Inhibition of AMPK alpha-1/beta-1/gamma-1 at 1 uM relative to control
[8] = biological target: Aurora kinase A (Homo sapiens) (UniProt O14965); experiment: Inhibition of AURKA at 1 uM relative to control
[9] = biological target: Aurora kinase B (Homo sapiens) (UniProt Q96GD4); experiment: Inhibition of AURKB at 1 uM relative to control
[10] = biological target: Aurora kinase C (Homo sapiens) (UniProt Q9UQB9); experiment: Inhibition of AURKC at 1 uM relative to control
[11] = biological target: Cyclin-dependent kinase 2 (Homo sapiens) (UniProt P24941); experiment: Inhibition of CDK2/Cyclin A at 1 uM relative to control
[12] = biological target: Serine/threonine-protein kinase Chk1 (Homo sapiens) (UniProt O14757); experiment: Inhibition of CHK1 at 1 uM relative to control
[13] = biological target: Epidermal growth factor receptor (Homo sapiens) (UniProt P00533); experiment: Inhibition of EGFR at 1 uM relative to control
[14] = biological target: Ephrin type-A receptor 1 (Homo sapiens) (UniProt P21709); experiment: Inhibition of EPHA1 at 1 uM relative to control
[15] = biological target: Receptor tyrosine-protein kinase erbB-2 (Homo sapiens) (UniProt P04626); experiment: Inhibition of ERBB2 at 1 uM relative to control
[16] = biological target: Vascular endothelial growth factor receptor 1 (Homo sapiens) (UniProt P17948); experiment: Inhibition of FLT1 at 1 uM relative to control
[17] = biological target: Receptor-type tyrosine-protein kinase FLT3 (Homo sapiens) (UniProt P36888); experiment: Inhibition of FLT3 at 1 uM relative to control
[18] = biological target: Serine/threonine-protein kinase mTOR (Homo sapiens) (UniProt P42345); experiment: Inhibition of FRAP1 at 1 uM relative to control
[19] = biological target: Insulin-like growth factor 1 receptor (Homo sapiens) (UniProt P08069); experiment: Inhibition of IGF1R at 1 uM relative to control
[20] = biological target: Inhibitor of nuclear factor kappa-B kinase subunit epsilon (Homo sapiens) (UniProt Q14164); experiment: Inhibition of IKK epsilon at 1 uM relative to control
[21] = biological target: Tyrosine-protein kinase JAK2 (Homo sapiens) (UniProt O60674); experiment: Inhibition of JAK2 at 1 uM relative to control
[22] = biological target: Mast/stem cell growth factor receptor Kit (Homo sapiens) (UniProt P10721); experiment: Inhibition of KIT at 1 uM relative to control
[23] = biological target: Mitogen-activated protein kinase 14 (Homo sapiens) (UniProt Q16539); experiment: Inhibition of MAPK14 at 1 uM relative to control
[24] = biological target: Hepatocyte growth factor receptor (Homo sapiens) (UniProt P08581); experiment: Inhibition of cMET at 1 uM relative to control
[25] = biological target: High affinity nerve growth factor receptor (Homo sapiens) (UniProt P04629); experiment: Inhibition of NTRK1 at 1 uM relative to control
[26] = biological target: Serine/threonine-protein kinase PLK1 (Homo sapiens) (UniProt P53350); experiment: Inhibition of PLK1 at 1 uM relative to control
[27] = test system: RAF proto-oncogene serine/threonine-protein kinase (Homo sapiens), P04049 [Y340D,Y341D]; experiment: Inhibition of cRaf Y340D/Y341D mutant at 1 uM relative to control
[28] = biological target: Proto-oncogene tyrosine-protein kinase receptor Ret (Homo sapiens) (UniProt P07949); experiment: Inhibition of RET at 1 uM relative to control
[29] = biological target: Proto-oncogene tyrosine-protein kinase Src (Homo sapiens) (UniProt P12931); experiment: Inhibition of SRC at 1 uM relative to control
[30] = biological target: Angiopoietin-1 receptor (Homo sapiens) (UniProt Q02763); experiment: Inhibition of TEK at 1 uM relative to control
[31] = biological target: Phosphatidylinositol 4,5-bisphosphate 3-kinase catalytic subunit gamma isoform (Homo sapiens) (UniProt P48736); experiment: Inhibition of PIK3CG at 1 uM relative to control
[32] = biological target: Glycogen synthase kinase-3 beta (Homo sapiens) (UniProt P49841); experiment: Inhibition of GSK3-beta at 1 uM relative to control
[33] = biological target: 3-phosphoinositide-dependent protein kinase 1 (Homo sapiens) (UniProt O15530); experiment: Inhibition of PDK1 at 1 uM relative to control

Aurora kinase A (Homo sapiens), sequence (O14965 whole entry): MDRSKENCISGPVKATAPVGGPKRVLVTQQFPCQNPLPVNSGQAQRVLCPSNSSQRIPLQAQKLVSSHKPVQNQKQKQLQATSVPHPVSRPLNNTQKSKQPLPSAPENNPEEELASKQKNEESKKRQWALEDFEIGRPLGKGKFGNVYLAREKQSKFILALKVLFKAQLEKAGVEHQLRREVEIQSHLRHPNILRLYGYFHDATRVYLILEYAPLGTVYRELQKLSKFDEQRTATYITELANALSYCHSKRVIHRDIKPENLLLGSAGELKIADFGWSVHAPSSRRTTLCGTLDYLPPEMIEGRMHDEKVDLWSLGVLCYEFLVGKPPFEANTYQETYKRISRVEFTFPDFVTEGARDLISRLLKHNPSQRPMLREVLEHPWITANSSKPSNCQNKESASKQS
Aurora kinase B (Homo sapiens), sequence (Q96GD4 whole entry): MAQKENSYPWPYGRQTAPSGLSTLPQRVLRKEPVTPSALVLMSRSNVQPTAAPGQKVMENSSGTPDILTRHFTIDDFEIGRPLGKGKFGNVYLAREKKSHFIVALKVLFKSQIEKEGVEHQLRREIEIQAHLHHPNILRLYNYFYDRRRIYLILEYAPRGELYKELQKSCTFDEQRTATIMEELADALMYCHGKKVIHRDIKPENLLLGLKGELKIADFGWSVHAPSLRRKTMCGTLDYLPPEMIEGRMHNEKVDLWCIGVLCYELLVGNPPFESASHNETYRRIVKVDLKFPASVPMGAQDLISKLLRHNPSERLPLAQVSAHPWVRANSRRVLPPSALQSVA
Proto-oncogene tyrosine-protein kinase Src (Homo sapiens), sequence (P12931 2-536 limits assumed): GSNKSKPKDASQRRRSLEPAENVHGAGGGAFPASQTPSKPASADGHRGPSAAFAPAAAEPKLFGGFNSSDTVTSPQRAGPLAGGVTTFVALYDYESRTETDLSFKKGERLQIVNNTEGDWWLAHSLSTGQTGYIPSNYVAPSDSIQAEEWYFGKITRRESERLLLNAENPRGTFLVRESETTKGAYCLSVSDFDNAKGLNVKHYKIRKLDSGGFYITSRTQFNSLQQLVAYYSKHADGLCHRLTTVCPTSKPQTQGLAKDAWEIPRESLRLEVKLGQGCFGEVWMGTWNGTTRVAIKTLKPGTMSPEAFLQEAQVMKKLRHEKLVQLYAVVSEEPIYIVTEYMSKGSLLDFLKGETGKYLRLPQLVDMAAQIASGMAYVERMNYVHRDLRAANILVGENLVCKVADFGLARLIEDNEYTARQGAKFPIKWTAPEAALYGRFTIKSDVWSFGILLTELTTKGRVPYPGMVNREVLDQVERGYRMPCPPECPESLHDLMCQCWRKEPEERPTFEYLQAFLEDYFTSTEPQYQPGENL
Serine/threonine-protein kinase PLK1 (Homo sapiens), sequence (P53350 whole entry): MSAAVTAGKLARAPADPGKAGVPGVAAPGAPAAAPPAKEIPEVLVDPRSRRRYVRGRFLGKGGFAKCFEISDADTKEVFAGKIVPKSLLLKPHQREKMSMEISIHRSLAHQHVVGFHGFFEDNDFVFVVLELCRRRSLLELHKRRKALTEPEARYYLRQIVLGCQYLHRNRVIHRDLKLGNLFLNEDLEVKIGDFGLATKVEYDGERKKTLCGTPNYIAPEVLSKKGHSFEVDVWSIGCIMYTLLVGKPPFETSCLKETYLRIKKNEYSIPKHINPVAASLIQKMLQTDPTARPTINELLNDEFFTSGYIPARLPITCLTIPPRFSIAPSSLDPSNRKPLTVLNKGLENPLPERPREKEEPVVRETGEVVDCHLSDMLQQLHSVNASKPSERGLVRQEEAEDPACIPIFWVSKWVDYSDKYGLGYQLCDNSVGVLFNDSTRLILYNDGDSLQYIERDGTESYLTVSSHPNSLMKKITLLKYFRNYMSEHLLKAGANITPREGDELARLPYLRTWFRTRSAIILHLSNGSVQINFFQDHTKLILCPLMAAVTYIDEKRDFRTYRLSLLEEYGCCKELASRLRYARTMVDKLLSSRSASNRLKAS
Hepatocyte growth factor receptor (Homo sapiens), sequence (P08581 whole entry): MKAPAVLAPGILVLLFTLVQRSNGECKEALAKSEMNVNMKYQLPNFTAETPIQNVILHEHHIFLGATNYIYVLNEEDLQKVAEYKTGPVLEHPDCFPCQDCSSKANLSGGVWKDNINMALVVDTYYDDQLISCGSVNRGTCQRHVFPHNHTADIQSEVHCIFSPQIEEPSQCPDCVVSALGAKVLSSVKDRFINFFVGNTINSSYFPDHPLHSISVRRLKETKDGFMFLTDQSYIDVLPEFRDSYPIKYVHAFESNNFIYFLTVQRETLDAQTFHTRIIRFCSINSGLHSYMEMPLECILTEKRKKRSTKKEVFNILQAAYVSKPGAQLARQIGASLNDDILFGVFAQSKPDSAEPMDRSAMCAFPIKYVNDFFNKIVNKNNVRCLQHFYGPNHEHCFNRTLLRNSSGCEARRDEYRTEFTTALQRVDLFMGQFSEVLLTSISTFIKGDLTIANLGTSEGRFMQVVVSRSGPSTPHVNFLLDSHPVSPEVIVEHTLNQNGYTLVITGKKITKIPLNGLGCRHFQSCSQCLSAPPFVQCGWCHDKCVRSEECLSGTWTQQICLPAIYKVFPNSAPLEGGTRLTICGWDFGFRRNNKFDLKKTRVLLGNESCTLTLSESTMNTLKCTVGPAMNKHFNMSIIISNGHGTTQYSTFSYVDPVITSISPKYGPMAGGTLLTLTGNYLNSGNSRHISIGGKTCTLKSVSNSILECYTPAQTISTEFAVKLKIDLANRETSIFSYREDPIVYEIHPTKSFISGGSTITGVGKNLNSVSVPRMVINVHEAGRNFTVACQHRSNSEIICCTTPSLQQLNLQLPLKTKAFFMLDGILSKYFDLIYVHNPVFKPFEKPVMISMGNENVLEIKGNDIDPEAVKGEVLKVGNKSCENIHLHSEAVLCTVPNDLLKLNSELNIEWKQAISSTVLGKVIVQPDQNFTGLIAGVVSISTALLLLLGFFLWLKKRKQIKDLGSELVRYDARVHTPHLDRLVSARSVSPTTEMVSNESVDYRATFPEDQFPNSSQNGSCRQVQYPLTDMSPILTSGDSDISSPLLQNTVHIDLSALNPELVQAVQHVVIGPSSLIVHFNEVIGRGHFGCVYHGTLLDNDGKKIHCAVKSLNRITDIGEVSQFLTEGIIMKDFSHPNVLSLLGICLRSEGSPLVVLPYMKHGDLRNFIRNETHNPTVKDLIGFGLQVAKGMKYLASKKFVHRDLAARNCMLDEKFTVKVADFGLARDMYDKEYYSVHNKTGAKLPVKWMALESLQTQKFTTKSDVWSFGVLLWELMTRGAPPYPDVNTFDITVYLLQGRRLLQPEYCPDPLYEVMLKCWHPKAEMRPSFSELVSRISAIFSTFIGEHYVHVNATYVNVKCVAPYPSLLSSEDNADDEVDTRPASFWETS
Glycogen synthase kinase-3 beta (Homo sapiens), sequence (P49841 whole entry, looked up): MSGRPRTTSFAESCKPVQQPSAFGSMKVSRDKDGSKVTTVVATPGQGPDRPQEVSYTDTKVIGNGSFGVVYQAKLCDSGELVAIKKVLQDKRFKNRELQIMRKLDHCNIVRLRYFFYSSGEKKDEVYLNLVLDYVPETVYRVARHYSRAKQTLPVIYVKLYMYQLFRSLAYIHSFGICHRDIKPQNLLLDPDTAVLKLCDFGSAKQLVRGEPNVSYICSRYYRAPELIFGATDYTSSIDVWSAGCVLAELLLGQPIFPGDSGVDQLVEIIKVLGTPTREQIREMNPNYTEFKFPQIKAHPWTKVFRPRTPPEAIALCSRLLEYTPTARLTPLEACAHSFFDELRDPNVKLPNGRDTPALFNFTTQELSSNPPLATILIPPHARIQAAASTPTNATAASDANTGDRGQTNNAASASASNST
Ephrin type-A receptor 1 (Homo sapiens), sequence (P21709 whole entry): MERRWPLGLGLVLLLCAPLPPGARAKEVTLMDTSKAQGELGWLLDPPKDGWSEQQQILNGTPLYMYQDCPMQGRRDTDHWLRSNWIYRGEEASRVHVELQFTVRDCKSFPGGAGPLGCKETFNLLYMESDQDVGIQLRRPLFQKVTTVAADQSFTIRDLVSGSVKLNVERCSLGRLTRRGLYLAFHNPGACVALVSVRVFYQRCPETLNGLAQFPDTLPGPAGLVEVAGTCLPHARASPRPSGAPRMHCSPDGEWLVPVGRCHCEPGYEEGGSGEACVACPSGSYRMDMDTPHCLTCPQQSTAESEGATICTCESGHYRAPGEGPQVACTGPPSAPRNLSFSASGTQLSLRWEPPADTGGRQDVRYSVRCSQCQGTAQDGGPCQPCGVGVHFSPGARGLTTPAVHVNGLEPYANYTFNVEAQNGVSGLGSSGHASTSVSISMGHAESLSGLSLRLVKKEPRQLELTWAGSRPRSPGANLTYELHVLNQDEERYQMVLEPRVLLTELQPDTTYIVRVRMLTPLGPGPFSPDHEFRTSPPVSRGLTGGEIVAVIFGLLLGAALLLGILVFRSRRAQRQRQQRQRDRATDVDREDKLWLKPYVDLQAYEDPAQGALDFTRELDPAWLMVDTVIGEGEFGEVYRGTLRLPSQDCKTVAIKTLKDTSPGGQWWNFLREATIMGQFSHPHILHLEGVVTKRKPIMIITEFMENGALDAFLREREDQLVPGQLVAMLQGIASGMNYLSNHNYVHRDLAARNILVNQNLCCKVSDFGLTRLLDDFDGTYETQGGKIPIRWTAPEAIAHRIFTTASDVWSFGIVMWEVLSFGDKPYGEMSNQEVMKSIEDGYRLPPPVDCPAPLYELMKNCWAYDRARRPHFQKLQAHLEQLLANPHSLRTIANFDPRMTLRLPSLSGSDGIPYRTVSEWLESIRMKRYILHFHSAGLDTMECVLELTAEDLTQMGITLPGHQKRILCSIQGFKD
Aurora kinase C (Homo sapiens), sequence (Q9UQB9 whole entry): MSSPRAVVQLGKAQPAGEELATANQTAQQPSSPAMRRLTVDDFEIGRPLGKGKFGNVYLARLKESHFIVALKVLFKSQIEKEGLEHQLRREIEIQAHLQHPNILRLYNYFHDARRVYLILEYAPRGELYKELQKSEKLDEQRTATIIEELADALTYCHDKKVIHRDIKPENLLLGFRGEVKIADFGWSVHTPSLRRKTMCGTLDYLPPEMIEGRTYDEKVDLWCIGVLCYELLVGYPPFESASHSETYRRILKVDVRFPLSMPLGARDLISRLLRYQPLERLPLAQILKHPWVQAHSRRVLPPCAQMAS

Compound: COc1ccc(/C=N/Nc2[nH]nc(C)c2C(=O)Nc2ccc(N(C)C)cc2)cc1
IC50 (Aurora kinase A): 1.57 µM

Compound: CCOC(=O)c1c(C)n[nH]c1N/N=C/c1ccc2[nH]ccc2c1
inhibition [1]: 50% | IC50 (Aurora kinase A): 11.5 µM

Compound: CCOC(=O)c1c(C)n[nH]c1N/N=C/c1cccc2[nH]ccc12
inhibition [1]: 50.3% | IC50 (Aurora kinase A): 13.7 µM

Compound: COc1ccc(/C=N/Nc2[nH]nc(C)c2C(=O)Nc2ccc(F)cc2)cc1
IC50 (Aurora kinase A): 1.45 µM

Compound: COc1ccc(/C=N/Nc2[nH]nc(C)c2C(=O)Nc2ccc(NC(C)=O)cc2)cc1
IC50 (Aurora kinase A): 0.719 µM

Compound: COc1ccc(/C=N/Nc2[nH]nc(C)c2C(=O)NCCc2c[nH]cn2)cc1
IC50 (Aurora kinase A): 1.94 µM

Compound: CCOC(=O)c1c(C)n[nH]c1N/N=C(\C)c1ccc(OC)cc1
inhibition [1]: 18.2%

Compound: CCOC(=O)c1c(C)n[nH]c1N/N=C/c1ccc(OC)cc1
inhibition [1]: 33.9% | IC50 (Aurora kinase A): 15.1 µM

Compound: CCOC(=O)c1c(C)n[nH]c1N/N=C/c1ccc(F)cc1
inhibition [1]: 36.5%

Compound: COc1ccc(/C=N/Nc2[nH]nc(C)c2C(=O)NCCc2ccc(OC)cc2)cc1
IC50 (Aurora kinase A): 1.58 µM

Compound: COc1ccc(/C=N/Nc2[nH]nc(C)c2C(=O)Nc2ccc(OC)c(OC)c2)cc1
IC50 (Aurora kinase A): 0.96 µM

Compound: CCOC(=O)c1c(C)n[nH]c1N/N=C/Cc1ccccc1
inhibition [1]: 3.6%

Compound: COc1ccc(/C=N/Nc2[nH]nc(C)c2C(=O)Nc2ccc(OC)cc2)cc1
IC50 (Aurora kinase A): 0.46 µM

Compound: CCOC(=O)c1c(C)n[nH]c1N/N=C/c1ccc(N2CCN(C)CC2)cc1
inhibition [1]: 41%

Compound: COc1ccc(/C=N/Nc2[nH]nc(C)c2C(=O)Nc2cccc(OC)c2)cc1
IC50 (Aurora kinase A): 0.449 µM

Compound: CCOC(=O)c1c(C)n[nH]c1N/N=C/c1ccccc1
inhibition [1]: 16.4%

Compound: COc1ccc(/C=N/Nc2[nH]nc(C)c2C(=O)Nc2cccc(NC(C)=O)c2)cc1
Activity [2]: Dose-dependent effect | Activity [3]: Dose-dependent effect | inhibition [4]: 17% | inhibition [5]: 13% | inhibition [6]: 1% | inhibition [7]: 31% | inhibition [8]: 91% | inhibition [9]: 36% | inhibition [10]: 45% | inhibition [11]: 48% | inhibition [12]: 21% | inhibition [13]: 8% | inhibition [14]: 51% | inhibition [15]: 26% | inhibition [16]: 27% | inhibition [17]: 48% | inhibition [18]: -6% | inhibition [19]: 11% | inhibition [20]: -8% | inhibition [21]: 56% | inhibition [22]: 61% | inhibition [23]: 19% | inhibition [24]: 19% | inhibition [25]: 66% | inhibition [26]: 11% | inhibition [27]: -1% | inhibition [28]: 76% | inhibition [29]: 33% | inhibition [30]: 4% | inhibition [31]: -3% | inhibition [32]: 32% | inhibition [33]: 17%

Compound: COc1ccc(/C=N/Nc2[nH]nc(C)c2C(=O)NCc2ccc(OC)cc2)cc1
IC50 (Aurora kinase A): 1.62 µM

Next, values leading:

IC50 (Aurora kinase A): > 50 µM
Compound: COc1ccc(/C=N/Nc2[nH]nc(C)c2C(=O)N(C)c2ccccc2)cc1

IC50 (Aurora kinase A): 1.35 µM
Compound: COc1ccc(/C=N/Nc2[nH]nc(C)c2C(=O)NCCc2ccccc2)cc1

IC50 (Aurora kinase A): 1.48 µM
Compound: COc1ccc(/C=N/Nc2[nH]nc(C)c2C(=O)NCCc2cccnc2)cc1

IC50 (Aurora kinase A): 1.58 µM
Compound: COc1ccc(/C=N/Nc2[nH]nc(C)c2C(=O)NCc2ccccc2)cc1

IC50 (Aurora kinase A): 1.75 µM
Compound: COc1ccc(/C=N/Nc2[nH]nc(C)c2C(=O)NCc2cccc(NC(C)=O)c2)cc1

IC50 (Aurora kinase A): > 50 µM
Compound: COc1ccc(/C=N/Nc2[nH]nc(C)c2C(=O)N(C)Cc2ccccc2)cc1

IC50 (Aurora kinase A): 5.25 µM
Compound: COc1ccc(/C=N/Nc2[nH]nc(C)c2C(=O)OCc2ccccc2)cc1

IC50 (Aurora kinase A): 2.9 µM
Compound: COc1ccc(/C=N/Nc2[nH]nc(C)c2C(=O)NCCc2cccc(OC)c2)cc1

IC50 (Aurora kinase A): 1.94 µM
Compound: COc1ccc(/C=N/Nc2[nH]nc(C)c2C(=O)NCCCc2ccccc2)cc1

IC50 (Aurora kinase A): 0.804 µM
Compound: COc1ccc(/C=N/Nc2[nH]nc(C)c2C(=O)Nc2ccccc2)cc1

IC50 (Aurora kinase A): 1.07 µM
Compound: COc1ccc(/C=N/Nc2[nH]nc(C)c2C(=O)NCCc2c[nH]c3ccccc23)cc1

IC50 (Aurora kinase A): 1.09 µM
Compound: COc1ccc(/C=N/Nc2[nH]nc(C)c2C(=O)Nc2ccccc2OC)cc1

inhibition [1]: 27.5%
Compound: CCOC(=O)c1c(C)n[nH]c1N/N=C/c1ccc(-c2ccccc2)cc1

IC50 (Aurora kinase A): 0.838 µM
Compound: COc1ccc(/C=N/Nc2[nH]nc(C)c2C(=O)NCc2cccc(OC)c2)cc1
